Lmaj promast: Leishmania major promastigote growth inhibition | Leishmania major promastigotes, resazurin fluorescence viability | inhibition, % at 10 µM | 200,000 compounds, 9% hits; in the data active means inhibition above about 50%;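 further: promastigotes grown with compound for 44 hours at 28 °C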
T cruzi repl: blocks replication of Trypanosoma cruzi. inhibition, % (no concentration beside the values). 300,000 compounds, 1.4% hits. T. cruzi beta-gal in NIH3T3, luminescence, 90 h;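 active means mean inhibition across valid replicates above about 55%, limit read from the data; inconclusive means mean below that limit but half or more replicates reach it; inactive means mean below it, under half of replicates reach it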;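 further: signal also drops with host cell toxicity which is not excluded here; 0% = plate median of DMSO wells and 100% = zero luminescence signal; higher percent means less beta-gal luminescence so fewer parasites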
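System: mouse NIH/3T3 fibroblasts infected with β-gal-expressing T. cruzi Tulahuen C4 / Input: NIH/3T3 cells, 5,000 per well / Buffer or medium: Low-serum DMEM with 2% FBS / Probe or stimulus: 5000 reporter trypomastigotes per well / Schedule: ≥90 h infection period, 3 h prior cell attachment / Measured by: GalScreen luminescence, 60 min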
PolyA inh: yeast polyadenylation inhibition. S. cerevisiae SKY197-pL101 polyadenylation reporter, beta-gal luminescence; efflux-impaired pdr1/pdr3 knockout yeast; score 100 = 6 SD above DMSO. activity score, % at 12 µM. 300,000 compounds, 0.02% hits. AID 1875;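 active means lowest replicate activity score at least 50, where 100 means six control SD above control mean; inconclusive means lowest score under 50 but half or more replicates reach 50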;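 further: yeast exposed to compound for 9 h at 30 °C; higher score means more reporter readthrough which indicates perturbed polyadenylation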
NALP1 inh: blocks the NALP1 inflammasome reconstituted in yeast. AID 2071. S. cerevisiae NALP1/ASC/caspase-1 growth, X-gal OD620, 72 h. inhibition, % at 10 µM. 280,000 compounds, 0.61% hits; in the data active means inhibition mostly above about 24%, no sharp cut-off; inactive means mostly below about 32%
NLRP3 yeast inh: NALP3 inhibition in yeast; Yeast reconstituted NLRP3/ASC/caspase-1, beta-gal luminescence, 24 h; inhibition, % at 10 µM; 330,000 compounds, 0.39% hits; AID 2825;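 active means inhibition of 50% or more; inactive means inhibition below 50%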;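 further: plate controls were induced DMSO wells for no effect and uninduced yeast grown without galactose for full effect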
Calb FLC: affects C. albicans growth with fluconazole | C. albicans CaCi-2 + fluconazole, Alamar Blue growth, 48 h | AID 1979 | growth inhibition, % (concentration not given with the values) | 300,000 compounds, 0.57% hits;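 active means growth inhibition above about 58% in most replicates, limit read from the data, passing the limit was not always enough; inconclusive means exactly half the replicates above a set limit; inactive means most replicates below a set limit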;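 further: all wells also contain fluconazole at 8 µg/ml as a sub-toxic cotreatment; 0% = median of DMSO wells and 100% = median of geldanamycin control wells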
* marks the source's active call; other numbers are inactive results; ? = inconclusive; . = not tested or not shown. Only a selection was taken, and hits are over-represented in it overall.

SMILES | Lmaj promast | T cruzi repl | PolyA inh | NALP1 inh | NLRP3 yeast inh | Calb FLC
O=C(CCN1C(=O)C2CCCCC2C1=O)N1CCN(S(=O)(=O)c2ccccc2)CC1 (configuration not stated) | . | -10 | -5 | . | 7 | 5
Cc1cccnc1NC(=O)C(c1ccccc1)c1ccccc1 | . | -3 | -3 | 17 | -3 | -4
S=c1cnc2ccccc2[nH]1 | 7 | 7 | 5 | -4 | -2 | -15
Cc1sc(NC(=O)c2ccco2)c(C(c2ccc(F)cc2)N2CCN(C)CC2)c1C (configuration not stated) | 51* | 8 | 4 | 3 | -1 | 7
COC(=O)c1cc2c(C(F)(F)F)nn(C)c2s1 | . | -2 | 8 | 7 | 12 | -9
CC(C)CC1N=C2c3ccccc3N=C(SCc3cc(=O)n4ccccc4n3)N2C1=O (configuration not stated) | -1 | . | . | . | . | .
COc1ccc(NC(=O)c2ccc3c(=O)n(-c4ccc(OC)cc4OC)c(=S)[nH]c3c2)c(OC)c1 | 69* | 9 | 9 | 2 | 7 | 18
Nc1ccc2[nH]ncc2c1 | -2 | -22 | 18 | 14 | 13 | .
COc1ccccc1N1CCN(Cc2c[nH]c3ccccc23)CC1 | . | 58* | 1 | 0 | 27 | -6
COc1ccc(-c2nnc(Nc3ccc(S(=O)(=O)Nc4nccs4)cc3)c3ccccc23)cc1 | -8 | -4 | 7 | -4 | 5 | 4
CC(=O)CCC(=O)N1CCCC(N2CCN(c3cccc(Cl)c3)CC2)C1 (configuration not stated) | . | -17 | -16 | 10 | 13 | -5
O=C(CNC(=O)C1COc2ccccc2O1)N/N=C/c1ccc(O)cc1O (configuration not stated) | 98* | -26 | 22 | 38 | -8 | 8
CCOc1nc(NCCO)nc(Nc2cc(Cl)ccc2OC)n1 | 9 | 4 | 5 | -4 | -2 | 22
Cc1ccc(S(=O)(=O)c2c(N)n(CC3CCOC3)c3nc4ccccc4nc23)cc1 (configuration not stated) | 60* | 20 | -6 | 11 | 24 | 0
CCOC(=O)c1nc2ccccc2c(=O)[nH]1 | . | 5 | 6 | 43* | 11 | 31
O=C(COc1ccc(Cl)cc1Cl)N1CCCN(C(=O)COc2ccc(Cl)cc2Cl)CC1 | 97* | 60* | -13 | 1 | 1 | 93*
Cc1ccc2[nH]c(=O)c(CN(Cc3cccs3)Cc3nnnn3CC3CCCO3)cc2c1 (configuration not stated) | 5 | 19 | 14 | 1 | 10 | 19
O=c1c2cnn(-c3ccccc3)c2ncn1CCc1ccccc1 | -5 | 6 | 1 | 24 | 27 | -1
Clc1ccc(N=c2ssnc2Cl)nc1 | -10 | 58* | -99 | -19 | 34 | ?
O=C(N/N=C\c1ccccn1)c1ccccc1O | 69* | -14 | 10 | -4 | -4 | ?
COc1ccc(OCCCC(=O)ON=C(N)c2ccccc2Cl)cc1 | . | . | . | . | 20 | .
Cc1cccc(NS(=O)(=O)c2cc(C(=O)N3CCCCCC3)ccc2C)c1 | . | 16 | 0 | 8 | 8 | -3
CSc1cccc(NC(=O)CSc2ccc(Cl)cc2)c1 | 54* | -13 | -15 | 5 | 2 | 3
CC1(c2cccc(Br)c2)NC(=O)N(CC(=O)Nc2ccc(F)cc2)C1=O (configuration not stated) | . | -17 | -5 | 16 | -10 | 7
CCC(=C(c1ccc(OC)cc1)c1ccc(OC)cc1)c1cn(CC(O)CN(CCO)CCO)c2ccccc12 (configuration not stated) | 69* | . | -3 | -8 | 17 | -10
SMILES | Lmaj promast | T cruzi repl | PolyA inh | NALP1 inh | NLRP3 yeast inh | Calb FLC
C/C(CCc1ccccc1)=N/NC(=O)C(=O)NCc1ccccc1 | -2 | -8 | -4 | 5 | 5 | 7
Cc1cc(N2CCC(C(=O)NC3CC3)CC2)nc(-c2ccccc2)n1 | 5 | -7 | -10 | -15 | 8 | .
COc1cccc(C(=O)Oc2ccc(N3C(=O)CCC3=O)c(C)c2)c1 | -5 | -10 | -7 | 35* | 15 | -3
CNC(=S)N1N=C(c2ccc(C)cc2)CC1c1cc(OC)ccc1OC (configuration not stated) | 53* | 33 | -39 | 12 | 7 | -21
COc1ccc(-c2nc3c(c(=O)[nH]c(=O)n3Cc3ccccc3)n2Cc2ccccc2)cc1 | 99* | 61* | 1 | 0 | 2 | 21
O=C1C2CC=C(Cl)CC2C(=O)N1CCCCCCN1C(=O)C2CC=C(Cl)CC2C1=O (configuration not stated) | -2 | 11 | -2 | 6 | -8 | -5
COC(=O)c1c(NC(=O)COC(=O)CC(NC(C)=O)c2ccccc2)sc(C)c1C (configuration not stated) | . | 3 | 15 | . | 18 | -2
CC1CCN(CCCOc2ccc(Cl)cc2Br)CC1 | 87* | 16 | -28 | -1 | 12 | -17
CCNc1ccc(Br)cc(C(=O)/C=C/c2ccc(Cl)cc2Cl)c1=O | 98* | -21 | -22 | 17 | 8 | 0
CC(C)(C)C1CCC(=NNc2ccc(S(N)(=O)=O)cc2[N+](=O)[O-])CC1 (configuration not stated) | 85* | 12 | -12 | 15 | 12 | -5
Cc1cc(N2CCN(c3ccccc3)CC2)nc(-c2ccccc2O)n1 | 3 | -7 | -68 | 29 | 19 | -7
COc1cccc(NC(=O)CCN2C(=O)c3ccccc3Sc3ncccc32)c1 | . | -3 | -7 | 6 | 9 | 8
COc1ccc(OCC(O)CN(CCO)CC(O)Cn2ccc3ccccc32)cc1 (configuration not stated) | -2 | -12 | -19 | 44 | -14 | -2
COc1ccc(S(=O)(=O)c2c(N)n(Cc3ccco3)c3nc4ccccc4nc23)cc1 | 72* | 36 | 4 | 2 | -4 | -1
O=[N+]([O-])c1ccc(Sc2nnnn2-c2ccccc2)nc1 | 82* | 36 | -25 | -5 | 5 | -1
OC(CON=C1c2ccccc2-c2ccccc21)CN1CCNCC1 (configuration not stated) | 92* | 2 | -1 | 21 | 0 | 1
COc1cccc(N2CC(NC(=O)C(=O)c3c[nH]c4ccccc34)CC2=O)c1 (configuration not stated) | . | 13 | 1 | . | 15 | 20
Cc1oc(-c2ccccc2Cl)nc1CN1CCCCC1c1cccnc1 (configuration not stated) | 26 | 59* | -1 | 7 | -3 | 12
CCNC(=O)CSc1nnc(-c2cc(-c3ccc(Cl)cc3)nc3ccccc23)o1 | -1 | -12 | 12 | 24 | 11 | 36
O=C(Nc1ccc(S(=O)(=O)NCc2ccco2)cc1)c1ccc2ccccc2n1 | 52* | 20 | -6 | 34 | -25 | -1
Cc1cccc(Nc2nc(N)nc(CCl)n2)c1 | . | 68* | 4 | 11 | 5 | -1

Screens (PubChem)
